# Data reported in ChEMBL document CHEMBL2390868, “Design and synthesis of dimethylaminomethyl-substituted curcumin derivatives/analogues: potent antitumor and antioxidant activity, improved stability and aqueous solubility compared with curcumin” (Bioorg Med Chem Lett, 2013).
# Columns and labels:
# [1] = Aqueous solubility of the compound by UV-vis absorption spectroscopic analysis; assay type: physicochemical
# [2] = Antioxidant activity assessed as galvinoxyl free radical scavenging activity at 2 uM relative to control; assay type: functional
# [3] = tested on: Radical scavenging activity; experiment: Antioxidant activity assessed as DPPH free radical scavenging activity; assay type: functional
# [4] = tested on: Radical scavenging activity; experiment: Antioxidant activity assessed as DPPH free radical scavenging activity at 20 uM relative to control; assay type: functional
# [5] = tested on: Radical scavenging activity; experiment: Antioxidant activity assessed as DPPH free radical scavenging activity at 100 uM relative to control; assay type: functional
# [6] = tested on: Radical scavenging activity; experiment: Antioxidant activity assessed as DPPH free radical scavenging activity at 10 uM relative to control; assay type: functional
# [7] = tested on: HepG2; experiment: Cytotoxicity against human HepG2 cells assessed as growth inhibition after 72 hrs by MTT assay; assay type: functional, cell-based; settings: HepG2, 72 h
# [8] = Antioxidant activity assessed as galvinoxyl free radical scavenging activity at 100 uM relative to control; assay type: functional
# [9] = tested on: Radical scavenging activity; experiment: Antioxidant activity assessed as DPPH free radical scavenging activity at 2 uM relative to control; assay type: functional
# [10] = tested on: Radical scavenging activity; experiment: Antioxidant activity assessed as DPPH free radical scavenging activity at 1 uM relative to control; assay type: functional
# [11] = Antioxidant activity assessed as galvinoxyl free radical scavenging activity; assay type: functional
# [12] = Antioxidant activity assessed as galvinoxyl free radical scavenging activity at 1 uM relative to control; assay type: functional
# [13] = tested on: SGC-7901; experiment: Cytotoxicity against human SGC7901 cells assessed as growth inhibition after 72 hrs by MTT assay; assay type: functional, cell-based; settings: SGC-7901, 72 h
# [14] = tested on: A549; experiment: Cytotoxicity against human A549 cells assessed as growth inhibition after 72 hrs by MTT assay; assay type: functional, cell-based; settings: A549, 72 h
# [15] = Antioxidant activity assessed as galvinoxyl free radical scavenging activity at 10 uM relative to control; assay type: functional
# [16] = tested on: HCT-116; experiment: Cytotoxicity against human HCT116 cells assessed as growth inhibition after 72 hrs by MTT assay; assay type: functional, cell-based; settings: HCT-116, 72 h
# [17] = Antioxidant activity assessed as galvinoxyl free radical scavenging activity at 20 uM relative to control; assay type: functional
# [18] = tested on: HCT-116; experiment: Ratio of curcumin IC50 to compound IC50 for human HCT116 cells; assay type: functional
# [19] = tested on: HepG2; experiment: Cell cycle arrest in human HepG2 cells assessed as accumulation at G0/G1 phase at 30 uM after 12 hrs by propidium iodide staining-based FACS flow cytometric analysis (reference value: 22.94%); assay type: functional
# [20] = tested on: HepG2; experiment: Cell cycle arrest in human HepG2 cells assessed as accumulation at G2/M phase at 30 uM after 12 hrs by propidium iodide staining-based FACS flow cytometric analysis (reference value: 33.98%); assay type: functional
# [21] = tested on: HepG2; experiment: Ratio of curcumin IC50 to compound IC50 for human HepG2 cells; assay type: functional
# [22] = tested on: HepG2; experiment: Cell cycle arrest in human HepG2 cells assessed as accumulation at S phase at 30 uM after 12 hrs by propidium iodide staining-based FACS flow cytometric analysis (reference value: 22.47%); assay type: functional
# [23] = Stability of the compound in phosphate-buffered solution assessed as drug degradation under daylight condition at […] measured within 120 mins by UV-vis absorption spectroscopic analysis in presence of FBS; assay type: physicochemical; settings: buffer, 2 h
# Method in brief: (§1)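 Absorbance at 410 nm followed over time in phosphate-buffered solution (pH 7.4) under daylight, without or with 0.1% FBS; stability expressed as A/A0 relative to the 0 min reading.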
# [24] = Stability of the compound in phosphate-buffered solution assessed as drug degradation under daylight condition at […] measured within 120 mins by UV-vis absorption spectroscopic analysis in absence of FBS; assay type: physicochemical; settings: buffer, 2 h; method in brief: as §1
SMILES,Activity [2],IC50 [3],Activity [4],Activity [5],Activity [6],IC50 [7],Activity [8],Activity [9],Activity [10],IC50 [11],Activity [12],IC50 [13],IC50 [14],Activity [15],IC50 [16],Activity [17],Stability [23],Stability [24],also measured
CN(C)Cc1cc(/C=C2\CCC/C(=C\c3ccc(O)c(CN(C)C)c3)C2=O)ccc1O.Cl.Cl,,,,,,,,,,,,,,,,,,,solubility [1]: 303 mg/mL
CN(C)Cc1cc(/C=C2\CCC/C(=C\c3cc(CN(C)C)c(O)c(CN(C)C)c3)C2=O)ccc1O,21.3%,2 µM,85.7%,90.3%,66.6%,49.5 µM,52.3%,54.5%,25.9%,65.9 µM,13.4%,45.3 µM,35.5 µM,36.5%,64.7 µM,38.7%,,,
COc1cc(/C=C/C(=O)CC(=O)/C=C/c2ccc(O)c(CN(C)C)c2)ccc1O,3.1%,18.6 µM,51.7%,91.2%,23.4%,5.2 µM,51.9%,5%,1.1%,66.6 µM,0%,23.5 µM,20.2 µM,16.5%,3.7 µM,37.8%,Unstable,Unstable,Ratio IC50 [18]: >10; Activity [19]: 29.4%; Activity [20]: 24.97%; Ratio IC50 [21]: >10; Activity [22]: 45.63%
CN(C)Cc1cc(/C=C2\CC/C(=C\c3ccc(O)c(CN(C)C)c3)C2=O)ccc1O,13.3%,2.3 µM,86.8%,90.4%,67.4%,43.6 µM,71.8%,54%,24.8%,45 µM,3.8%,57.3 µM,78.1 µM,30.6%,142 µM,46.8%,,,
COc1cc(/C=C/C(=O)CC(=O)/C=C/c2ccc(O)c(C[N+](C)(C)C)c2)ccc1O,,,,,,126 µM,,,,,,321 µM,,,,,,,
COc1cc(/C=C2\CCC/C(=C\c3cc(CN(C)C)c(O)c(OC)c3)C2=O)cc(CN(C)C)c1O,21.1%,4.8 µM,82.8%,86.3%,55%,24.3 µM,58.9%,40.1%,24.7%,16.3 µM,8.3%,25.8 µM,51.8 µM,38.9%,65.9 µM,52.9%,Stable,Stable,
CN(C)Cc1cc(/C=C2\CCC/C(=C\c3ccc(O)c(CN(C)C)c3)C2=O)ccc1O,,,,,,,,,,,,,,,,,Stable,Stable,
COc1cc(/C=C2\CC/C(=C\c3cc(CN(C)C)c(O)c(OC)c3)C2=O)cc(CN(C)C)c1O,12.8%,1.8 µM,82%,88.6%,50.9%,46.2 µM,58.6%,47.9%,38.6%,56.3 µM,8.6%,,,35.3%,24.4 µM,48%,,,
CN(C)Cc1cc(/C=C/C(=O)/C=C/c2ccc(O)c(CN(C)C)c2)ccc1O.Cl.Cl,,,,,,,,,,,,,,,,,,,solubility [1]: 368 mg/mL
COc1cc(/C=C/C(=O)CC(=O)/C=C/c2ccc(O)c(OC)c2)ccc1O [CURCUMIN],5.8%,26.5 µM,42%,87.2%,23.1%,78.7 µM,45%,2.4%,0.3%,> 100 µM,4.6%,29 µM,32.2 µM,13.7%,41.5 µM,22.2%,,,Activity [19]: 20.46%; Activity [20]: 50.2%; Activity [22]: 29.33%
